The test system of one assay is PC-3. Kind of assay: Cytotoxicity against human PC3 cells after 48 hrs by MTT assay. The assay is classed as functional, cell-based. To be noted: PC-3, 48 h. The gist of the method:
(§1)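 Cells grown in RPMI 1640 or DMEM-Ham's F12 with 10% FBS, 2 mmol/L L-glutamine, penicillin/streptomycin, at 37 °C, 5% CO2. Exponential-phase cells seeded at 6000/well, incubated 24 h, then exposed 48 h to 0.1–10 µM compound (DMSO ≤0.1% final). MTT 0.5 mg/mL added for 3 h, formazan dissolved in DMSO, read at 570-690 nm. IC50 from % viability; three independent assays, triplicate wells.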

Another assay concerns HT-29. Kind of assay: Cytotoxicity against human HT-29 cells after 48 hrs by MTT assay. The assay is classed as functional, cell-based. Conditions: HT-29, 48 h. The gist of the method:
as §1

The subject of the next assay is MDA-MB-231. Kind of assay: Cytotoxicity against human MDA-MB-231 cells after 48 hrs by MTT assay. Type of assay: functional, cell-based. Conditions: MDA-MB-231, 48 h. The gist of the method: as §1
(Tetrazolium assays rely on reduction of a dye to a coloured formazan, in cell work by metabolically active cells.)

Another assay has as its system NIH3T3. Kind of assay: Cytotoxicity against mouse 3T3 cells after 48 hrs by MTT assay. The assay is classed as cell-based. Conditions: NIH3T3, 48 h. The essentials: as §1
The subject of a further assay is HepG2. The assay is described as follows: Cytotoxicity against human HepG2 cells after 48 hrs by MTT assay. The assay is classed as functional, cell-based. To be noted: HepG2, 48 h. The essentials:
as §1

The next assay deals with HeLa. Kind of assay: Cytotoxicity against human HeLa cells after 48 hrs by MTT assay. Type of assay: functional, cell-based. The gist of the method:
as §1

In a further assay the test system is SK-BR-3. The assay is described as follows: Cytotoxicity against human SKBR3 cells after 48 hrs by MTT assay. Type of assay: functional, cell-based. Conditions: SK-BR-3, 48 h. The essentials:
as §1

A further assay deals with MCF7. The assay is described as follows: Cytotoxicity against human MCF7 cells after 48 hrs by MTT assay. Type of assay: functional, cell-based. Conditions: MCF7, 48 h. The gist of the method:
as §1

In another assay the test system is Vero. The assay is described as follows: Cytotoxicity against african green monkey Vero cells after 48 hrs by MTT assay. Type of assay: cell-based. To be noted: Chlorocebus sabaeus. The gist of the method:
as §1

A short description of assay [1]: Cytotoxicity against human Hep3B cells after 48 hrs by MTT assay. Type of assay: functional, cell-based, Hep 3B2. The gist of the method:
as §1

A further assay relates to SAOS-2. The assay is described as follows: Cytotoxicity against human Saos2 cells after 48 hrs by MTT assay. The assay is classed as functional, cell-based. To be noted: SAOS-2, 48 h. The essentials:
as §1

The test system of the next assay is AU565. The assay is described as follows: Cytotoxicity against human AU565 cells after 48 hrs by MTT assay. Type of assay: functional, cell-based. Conditions: AU565, 48 h. The gist of the method:
as §1

The test system of a further assay is LNCaP. Kind of assay: Cytotoxicity against human LNCAP cells after 48 hrs by MTT assay. Type of assay: functional, cell-based. The essentials: as §1
The next assay has as its system DU-145. Kind of assay: Cytotoxicity against human DU145 cells after 48 hrs by MTT assay. To be noted: DU-145, 48 h. The assay is classed as functional, cell-based. The gist of the method: as §1

One may read the IC50 as the concentration needed to halve the response being measured. Turning to `COc1cc([C@@H]2c3cc4c(cc3[C@@H](O[C@@H]3O[C@@H]5CO[C@@H](C)O[C@H]5[C@H](O)[C@H]3O)[C@H]3COC(=O)[C@H]23)OCO4)cc(OC)c1O` [ETOPOSIDE], the IC50 in the assay with PC-3 was 69.5 µM; in the assay on HT-29, 30.4 µM; in the assay on MDA-MB-231, 23.2 µM; in the assay on NIH3T3, 63 µM.
Consider `CC(C)=CCCC1=CC(=O)c2c(O)ccc(O)c2C1=O` [DEOXYSHIKONIN], for which the half-maximal inhibitory concentration (IC50) in the assay with HepG2 was found to be 0.9 µM; in the assay on HeLa, 0.85 µM; with PC-3, 4.29 µM; in the assay on SK-BR-3, 0.69 µM; in the assay on MCF7, 0.79 µM; with HT-29, 5.12 µM. In addition, the concentration for half-maximal inhibition (IC50) in the assay with Vero was found to be 0.66 µM; in [1], 6.02 µM; in the assay with SAOS-2 it was 0.85 µM; with MDA-MB-231, 5.08 µM; with AU565, 0.92 µM; in the assay with LNCaP, 12.2 µM. The IC50 was determined as 5.84 µM in the assay with NIH3T3 and 1.24 µM in the assay on DU-145.
With `CC(C)=CC[C@H](O)C1=CC(=O)c2c(O)ccc(O)c2C1=O` [ALKANNIN], the IC50 came out at 3.8 µM in the assay with HepG2; 0.91 µM in the assay on HeLa; 3.25 µM in the assay with PC-3; 0.78 µM in the assay on SK-BR-3; 3.06 µM in the assay with MCF7; 4.03 µM in the assay on HT-29. Besides, the IC50 in the assay with Vero turned out to be 0.7 µM; in assay [1], 3.84 µM; in the assay with SAOS-2, 2.31 µM; in the assay on MDA-MB-231, 4.27 µM; with AU565, 0.9 µM; with LNCaP it was 10.7 µM. For the same compound, the IC50 in the assay on NIH3T3 was found to be 5.21 µM; with DU-145, 5.02 µM.
For the compound `CC(C)=CC[C@H](OC(=O)C=C(C)C)C1=CC(=O)c2c(O)ccc(O)c2C1=O`, the IC50 with HepG2 is 1 µM; in the assay with HeLa it was 0.96 µM; with PC-3, 1.1 µM; in the assay on SK-BR-3, 0.68 µM; in the assay on MCF7, 5.15 µM; in the assay with HT-29 it was 0.8 µM. Besides, the IC50 came to 0.32 µM in the assay with Vero; 4.09 µM in assay [1]; 0.84 µM in the assay with SAOS-2; 0.32 µM with MDA-MB-231; 0.62 µM in the assay on AU565; 11.3 µM in the assay with LNCaP. Besides, the IC50 in the assay on NIH3T3 was 0.77 µM; in the assay on DU-145, 4.81 µM.
For `COc1ccc(O)c2c1C(=O)C=C([C@H](CC=C(C)C)OC(C)=O)C2=O`, the IC50 in the assay on HepG2 came to 0.87 µM; with HeLa it was 0.66 µM; in the assay with PC-3, 0.78 µM; in the assay with SK-BR-3, 0.44 µM; in the assay on MCF7 it was 14.1 µM; in the assay with HT-29, 0.62 µM. Besides, the IC50 was 0.59 µM with Vero; 10.2 µM in assay [1]; 13.8 µM with SAOS-2; 0.09 µM in the assay on MDA-MB-231; 0.59 µM with AU565; 11 µM in the assay with LNCaP. The IC50 in the assay on NIH3T3 amounted to 0.66 µM; in the assay with DU-145, 7.41 µM.
With `CC(=O)O[C@@H](CC=C(C)C)C1=CC(=O)c2c(O)ccc(O)c2C1=O` [ACETYLALKANNIN], the half-maximal inhibitory concentration (IC50) is 7.41 µM with HepG2; 6.75 µM in the assay on HeLa; 11 µM in the assay with PC-3; 1.66 µM in the assay on SK-BR-3; 7.05 µM with MCF7; 10.5 µM in the assay with HT-29. For the same compound, the IC50 came out at 0.76 µM in the assay with Vero; 6.06 µM in [1]; 4.93 µM in the assay with SAOS-2; 8.47 µM in the assay with MDA-MB-231; 0.88 µM in the assay with AU565; 11.5 µM in the assay with LNCaP. Besides, the IC50 with NIH3T3 is 7.73 µM; with DU-145, 6.65 µM.
Turning to `COc1cccc2c1C(=O)c1c(O)c3c(c(O)c1C2=O)C[C@@](O)(C(=O)CO)C[C@@H]3O[C@H]1C[C@H](N)[C@H](O)[C@H](C)O1` [DOXORUBICIN], the concentration for half-maximal inhibition (IC50) with PC-3 stood at 3.16 µM; with HT-29, 2.05 µM; in the assay with MDA-MB-231, 2 µM; in the assay on NIH3T3, 3.7 µM.
With `COc1ccc(O)c2c1C(=O)C=C(CCC=C(C)C)C2=O`, the IC50 was determined as 7.64 µM in the assay on HepG2; 0.91 µM in the assay on HeLa; 6.81 µM with PC-3; 2.2 µM with SK-BR-3; 16 µM with MCF7; 5.09 µM in the assay with HT-29. Besides, the IC50 with Vero worked out at 0.98 µM; in assay [1], 15.8 µM; in the assay on SAOS-2, 20.4 µM; in the assay with MDA-MB-231 it was 1.19 µM; in the assay on AU565, 0.88 µM; with LNCaP, 10.9 µM. The values for the IC50 in the assay with NIH3T3 and with DU-145 were 5.18 µM and 8.71 µM, respectively.
Turning to `COc1ccc(O)c2c1C(=O)C=C([C@H](CC=C(C)C)OC(=O)C=C(C)C)C2=O`, the IC50 came to 0.97 µM in the assay with HepG2; 0.82 µM in the assay with HeLa; 0.42 µM with PC-3; 0.83 µM with SK-BR-3; 14.8 µM in the assay with MCF7; 0.59 µM in the assay on HT-29. Further, the IC50 with Vero came to 0.79 µM; in assay [1], 11.8 µM; with SAOS-2 it was 14.5 µM; in the assay on MDA-MB-231, 0.26 µM; with AU565, 0.75 µM; in the assay on LNCaP, 11.4 µM. For the same compound, the IC50 stood at 4.67 µM in the assay with NIH3T3 and 8.55 µM with DU-145.
Take `COc1ccc(O)c2c1C(=O)C(CCC=C(C)C)=CC2=O`: the half-inhibitory concentration (IC50) is 8.05 µM in the assay on HepG2; 6.38 µM in the assay on HeLa; 7.48 µM with PC-3; 6.52 µM in the assay on SK-BR-3; 11.9 µM in the assay with MCF7; 5.98 µM with HT-29. Further, the IC50 worked out at 6.39 µM in the assay with Vero; 24.5 µM in [1]; 12.5 µM in the assay on SAOS-2; 5.11 µM with MDA-MB-231; 7.08 µM in the assay with AU565; 11.1 µM in the assay with LNCaP. For the same compound, the figures for the IC50 in the assay on NIH3T3 and with DU-145 were 6.57 µM and 12.1 µM, respectively.

These data come from ChEMBL document CHEMBL1157130, “Cytotoxic naphthoquinones from Alkanna cappadocica ( perpendicular)” (J Nat Prod, 2010).
